Measured values reported in ChEMBL document CHEMBL4052594, “Discovery of Pyrrolidine-Containing GPR40 Agonists: Stereochemistry Effects a Change in Binding Mode” (J Med Chem, 2017).
Calls of active or inactive are those of the source. The calls are words filed in the database; no cut-off is given here.

Columns and labels:
[1] = biological target: T1, Free fatty acid receptor 1 (Homo sapiens, UniProt O14842); experiment: Binding affinity to human GPR40 expressed in HEK293 cell membranes after 1 hr by radioligand displacement based scintillation counting method
Summary of the method: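 Binding of human GPR40 measured as Ki against a radioligand. Mean of at least two runs. Displacement of the label appears as a negative slope and potentiation as a positive one.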

[2] = biological target: T1, Free fatty acid receptor 1; experiment: Agonist activity at human GPR40 expressed in CHO-A12 cells assessed as increase in intracellular calcium flux measured for 100 secs by FLIPR assay; type: functional, cell-based
[3] = biological target: T1, Free fatty acid receptor 1; experiment: Potentiation of DHA-induced agonist activity at human GPR40 inducibly expressed in HEK293 cells assessed as increase in intracellular calcium flux at agonism EC50 measured for 100 secs by FLIPR assay; type: functional, cell-based
[4] = tested on: Mus musculus; experiment: Antidiabetic activity in C57BL/6J mouse assessed as change in plasma glucose AUC (0 to 120 mins) at 1 mg/kg, po administered 1 hr prior to glucose challenge by oral glucose tolerance test; type: functional
Summary of the method: (§1)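 C57BL/6J mice dosed orally at 0.3 or 1 mg/kg 1 h before an oral glucose bolus. Plasma glucose sampled at -60, -20, 0, 20, 40, 60 and 120 min; glucose AUC0-120 expressed relative to vehicle.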

[5] = biological target: T1, Free fatty acid receptor 1; experiment: Agonist activity at human GPR40 transfected in HEK293 cells assessed as induction of cAMP accumulation incubated for 30 to 45 mins by HTRF assay; type: functional, cell-based
[6] = biological target: T1, Free fatty acid receptor 1; experiment: Intrinsic activity at human GPR40 transfected in HEK293 cells assessed as induction of cAMP accumulation at 16.7 uM incubated for 30 to 45 mins by HTRF assay relative to […]; type: functional, cell-based
[7] = biological target: T1, Free fatty acid receptor 1; experiment: Potentiation of DHA-induced agonist activity at human GPR40 inducibly expressed in HEK293 cells assessed as increase in intracellular calcium flux at 10 nM measured for 100 secs by FLIPR assay; type: functional, cell-based
Summary of the method: (§2)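 Ca2+ FLIPR concentration-response to DHA in inducible hGPR40 cells, alone or with fixed added test compound (3 nM or 10 nM); curve shift assessed.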

[8] = biological target: Free fatty acid receptor 1 (Mus musculus) (UniProt Q76JU9); experiment: Intrinsic activity at mouse GPR40 expressed in CHO-A12 cells assessed as increase in intracellular calcium flux at 8.3 uM measured for 100 secs by FLIPR assay […]; type: functional, cell-based
[9] = biological target: T2, Free fatty acid receptor 1 (Mus musculus, UniProt Q76JU9); experiment: Agonist activity at mouse GPR40 expressed in CHO-A12 cells assessed as increase in intracellular calcium flux measured for 100 secs by FLIPR assay; type: functional, cell-based
[10] = biological target: T2, Free fatty acid receptor 1; experiment: Agonist activity at GPR40 in mouse STC1 cells assessed as induction of GLP-1 secretion measured after 1 hr by HTRF assay; type: cell-based
[11] = Fraction unbound in mouse plasma; type: ADME, cell-free
[12] = biological target: T3, PPARgamma (Homo sapiens, UniProt P37231); experiment: Transactivation of human Gal4 fused PPARgamma-LBD expressed in HEK293 cells at 4.8 uM after 18 hrs by luciferase reporter gene assay relative to […]; type: cell-based; settings: HEK293 cells expressing Gal4-fused human PPARgamma-LBD
T3 sequence (P37231 whole entry): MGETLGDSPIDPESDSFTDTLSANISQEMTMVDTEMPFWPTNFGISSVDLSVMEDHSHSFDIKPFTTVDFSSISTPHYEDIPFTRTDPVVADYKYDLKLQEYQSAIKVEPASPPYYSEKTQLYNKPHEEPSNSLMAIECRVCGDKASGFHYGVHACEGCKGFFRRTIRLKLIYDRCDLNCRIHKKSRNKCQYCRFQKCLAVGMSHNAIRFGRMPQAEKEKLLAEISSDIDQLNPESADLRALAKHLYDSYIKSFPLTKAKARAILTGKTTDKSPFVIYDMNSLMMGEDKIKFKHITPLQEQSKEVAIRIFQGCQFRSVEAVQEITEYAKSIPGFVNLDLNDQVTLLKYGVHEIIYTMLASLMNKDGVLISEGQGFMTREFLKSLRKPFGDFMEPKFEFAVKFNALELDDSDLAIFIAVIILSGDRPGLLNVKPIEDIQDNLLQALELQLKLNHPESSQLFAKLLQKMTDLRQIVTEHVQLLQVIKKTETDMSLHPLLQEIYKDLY

[13] = Oral bioavailability in C57BL6 mouse at 0.5 mg/kg; type: ADME, organism-based; settings: in vivo
[14] = Half life in cynomolgus monkey liver microsomes; type: ADME, Macaca fascicularis, microsome
[15] = biological target: T4, Peroxisome proliferator-activated receptor gamma (Homo sapiens, UniProt P37231); experiment: Transactivation of human Gal4 fused PPARgamma-LBD expressed in HEK293 cells after 18 hrs by luciferase reporter gene assay; type: cell-based
T4 sequence (P37231 whole entry): T3 sequence (P37231 whole entry)
Summary of the method: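 Gal4 gene reporter transactivation assay for PPARγ; EC50 and Ymax reported.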

[16] = Terminal half life in CD-1 mouse at 0.2 mg/kg, iv by LC-MS/MS analysis; type: ADME, organism-based; settings: in vivo, read-out: beta t1/2 (converted)
[17] = biological target: Free fatty acid receptor 1 (Mus musculus) (UniProt Q76JU9); experiment: Agonist activity at GPR40 in C57BL/6J mouse primary pancreatic islets assessed as increase in glucose-stimulated insulin secretion after 1 hr by ELISA
Summary of the method: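 Primary islets isolated from mice; insulin secretion measured across 0.016-2.0 µM compound to assess glucose-stimulated insulin secretion.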

[18] = biological target: T5, Peroxisome proliferator-activated receptor gamma (Mus musculus, UniProt P37238); experiment: Agonist activity at PPARgamma in mouse 3T3L1 cells assessed as increase in insulin induced adipocyte differentiation by measuring free glycerol levels at 3 uM; type: cell-based
T5 sequence (P37238 whole entry): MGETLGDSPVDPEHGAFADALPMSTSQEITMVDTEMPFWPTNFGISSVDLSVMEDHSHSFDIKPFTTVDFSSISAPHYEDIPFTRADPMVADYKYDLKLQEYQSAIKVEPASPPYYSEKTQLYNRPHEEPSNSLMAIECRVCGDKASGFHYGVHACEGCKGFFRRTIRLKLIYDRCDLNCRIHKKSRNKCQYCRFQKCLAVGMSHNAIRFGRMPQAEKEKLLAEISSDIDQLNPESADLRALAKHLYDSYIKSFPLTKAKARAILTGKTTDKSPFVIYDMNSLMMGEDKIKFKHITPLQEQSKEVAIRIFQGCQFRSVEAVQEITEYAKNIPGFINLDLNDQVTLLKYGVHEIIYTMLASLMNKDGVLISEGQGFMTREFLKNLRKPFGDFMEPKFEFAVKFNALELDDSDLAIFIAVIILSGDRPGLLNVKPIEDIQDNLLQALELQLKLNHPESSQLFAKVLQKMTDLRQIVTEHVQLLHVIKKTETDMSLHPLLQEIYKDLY
Summary of the method: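 3T3L1 cells incubated with compound at 3 µM; free glycerol levels measured as a marker of PPARγ-mediated adipocyte differentiation.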

[19] = biological target: Cytochrome P450 3A4 (Homo sapiens, UniProt P08684); experiment: Inhibition of CYP3A4 (unknown origin); type: ADME
[20] = biological target: T4, Peroxisome proliferator-activated receptor gamma; experiment: Binding affinity to PPARgamma (unknown origin); type: ADME
[21] = tested on: Rattus norvegicus; experiment: Toxicity in rat assessed as induction of hyperactivity at 80 mg/kg administered as single dose; type: organism-based; settings: in vivo
Summary of the method: (§3)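 Male rats fitted with telemetry received a single 80 mg/kg dose. Heart rate and blood pressure recorded by telemetry; locomotor activity monitored.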

[22] = biological target: T1, Free fatty acid receptor 1; experiment: Potentiation of DHA-induced agonist activity at human GPR40 inducibly expressed in HEK293 cells assessed as increase in intracellular calcium flux at 3 nM measured for 100 secs by FLIPR assay; type: functional, cell-based; summary of the method: as §2
[23] = Fraction unbound in human plasma; type: ADME, cell-free
[24] = tested on: Mus musculus; experiment: Decrease in blood glucose level in C57BL/6J mouse at 0.3 mg/kg, po administered 1 hr prior to glucose challenge measured up to 120 mins by oral glucose tolerance test; type: functional, organism-based; summary of the method: as §1
[25] = Half life in mouse liver microsomes; type: ADME, microsome
[26] = Volume of distribution at steady state in CD-1 mouse at 0.2 mg/kg, iv by LC-MS/MS analysis; type: ADME, organism-based; settings: in vivo, read-out: Vdss
[27] = tested on: Rattus norvegicus; experiment: Toxicity in rat assessed as effect on heart rate at 80 mg/kg administered as single dose; type: organism-based; settings: in vivo; summary of the method: as §3
[28] = Half life in human liver microsomes; type: ADME, microsome
[29] = Clearance in CD-1 mouse at 0.2 mg/kg, iv by LC-MS/MS analysis; type: ADME, organism-based; settings: in vivo
[30] = tested on: Rattus norvegicus; experiment: Toxicity in rat assessed as effect on mean arterial blood pressure at 80 mg/kg administered as single dose; type: organism-based; settings: in vivo; summary of the method: as §3
[31] = biological target: T6, Nuclear receptor subfamily 1 group I member 2 (Homo sapiens, UniProt O75469); experiment: Antagonist activity at PXR (unknown origin); type: ADME
T6 sequence (O75469 whole entry): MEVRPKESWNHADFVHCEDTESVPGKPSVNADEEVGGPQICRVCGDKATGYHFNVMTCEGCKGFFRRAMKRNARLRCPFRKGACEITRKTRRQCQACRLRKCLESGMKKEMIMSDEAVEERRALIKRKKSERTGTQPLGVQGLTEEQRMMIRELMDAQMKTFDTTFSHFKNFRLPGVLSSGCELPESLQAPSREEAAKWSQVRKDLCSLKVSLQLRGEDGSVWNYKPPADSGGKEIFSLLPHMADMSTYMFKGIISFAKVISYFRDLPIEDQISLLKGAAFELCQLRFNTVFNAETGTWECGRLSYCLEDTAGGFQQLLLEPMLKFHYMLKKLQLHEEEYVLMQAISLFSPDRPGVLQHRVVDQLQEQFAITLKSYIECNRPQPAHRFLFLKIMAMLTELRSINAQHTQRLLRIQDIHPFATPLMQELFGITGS

[32] = Antagonist activity at sodium channel (unknown origin); settings: human

T1 sequence (O14842 whole entry): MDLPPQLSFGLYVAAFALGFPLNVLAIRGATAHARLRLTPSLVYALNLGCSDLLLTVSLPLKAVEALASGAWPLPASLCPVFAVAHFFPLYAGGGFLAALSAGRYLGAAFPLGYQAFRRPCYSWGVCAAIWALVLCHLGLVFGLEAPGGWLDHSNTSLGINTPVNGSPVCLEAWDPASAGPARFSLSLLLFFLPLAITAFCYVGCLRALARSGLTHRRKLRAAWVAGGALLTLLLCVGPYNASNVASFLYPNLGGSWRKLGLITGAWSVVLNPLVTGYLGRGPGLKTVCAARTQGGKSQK
T2 sequence (Q76JU9 whole entry): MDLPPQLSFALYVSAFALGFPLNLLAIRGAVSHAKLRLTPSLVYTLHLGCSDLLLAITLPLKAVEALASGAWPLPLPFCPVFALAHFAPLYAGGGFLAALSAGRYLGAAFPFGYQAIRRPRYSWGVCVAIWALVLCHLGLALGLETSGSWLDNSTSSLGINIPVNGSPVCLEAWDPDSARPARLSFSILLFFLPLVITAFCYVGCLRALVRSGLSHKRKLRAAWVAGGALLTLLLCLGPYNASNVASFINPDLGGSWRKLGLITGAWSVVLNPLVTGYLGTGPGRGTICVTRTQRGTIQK
Sequence of Free fatty acid receptor 1 (Mus musculus) (Q76JU9 whole entry): as above
Sequence of Cytochrome P450 3A4 (P08684 whole entry): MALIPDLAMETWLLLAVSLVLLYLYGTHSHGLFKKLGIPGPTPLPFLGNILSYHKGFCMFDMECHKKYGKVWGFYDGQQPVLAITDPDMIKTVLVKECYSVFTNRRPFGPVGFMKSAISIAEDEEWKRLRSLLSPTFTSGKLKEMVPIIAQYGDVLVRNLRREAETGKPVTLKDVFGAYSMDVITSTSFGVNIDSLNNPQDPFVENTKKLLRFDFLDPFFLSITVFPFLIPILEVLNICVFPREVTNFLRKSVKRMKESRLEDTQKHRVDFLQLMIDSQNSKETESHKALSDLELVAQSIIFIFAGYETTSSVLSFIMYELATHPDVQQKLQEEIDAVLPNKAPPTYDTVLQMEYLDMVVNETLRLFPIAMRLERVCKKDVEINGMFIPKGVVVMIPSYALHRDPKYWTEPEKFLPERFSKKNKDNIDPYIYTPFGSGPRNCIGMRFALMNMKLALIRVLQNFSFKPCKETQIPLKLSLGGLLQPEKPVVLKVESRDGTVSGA

With `COc1ccc(F)c(-c2ccc(Cc3ccc(N4C[C@@H](C(F)(F)F)C[C@H]4CC(=O)O)cc3)c(C)c2)c1` the Ki [1] was 0.045 µM, the EC50 [2] was 0.49 µM and the Activity [3] was “inactive”. The Activity [4] was “inactive”, the EC50 [5] was 2.4 µM and the Intrinsic activity [6] was 28%. For the same compound, the Activity [7] was “inactive”, the Intrinsic activity [8] was 46% and the EC50 [9] was 2.4 µM. For the same compound, the EC50 [10] was 3.2 µM.

Compound `COc1ccc(F)c(-c2ccc(Cc3ccc(N4C[C@H](C(F)(F)F)C[C@@H]4CC(=O)O)cc3)c(C)c2)c1` has a fraction unbound [11] of 0.011, an Emax at 18 h, 4.8 µM [12] of 40% and a bioavailability [13] of 83%. The EC50 [2] was 0.11 µM, the half-life [14] was over 2 h and the Activity [4] was 39%. The EC50 [5] was 0.21 µM, the EC50 [15] was 4.4 µM and the Intrinsic activity [6] was 140%. For the same compound, the half-life [16] was 7 h, the Activity [17] was “Dose-dependent effect” and the Activity [18] was “Active”. For the same compound, the IC50 [19] was 1.7 µM, the Activity [20] was 1.6 µM and the Activity [21] was “Toxic”. For the same compound, the Activity [22] was “Active”, the Intrinsic activity [8] was 210% and the fraction unbound [23] was 0.001. For the same compound, the Activity [24] was “inactive”, the half-life [25] was over 2 h and the EC50 [9] was 0.054 µM. For the same compound, the EC50 [10] was 0.33 µM, the Vd [26] was 0.1 L/kg and the Activity [27] was “Non-Toxic”. For the same compound, the half-life [28] was over 2 h, the clearance [29] was 0.012 L/h/kg and the Activity [30] was “Non-Toxic”.

In the case of `O=C(O)C[C@@H]1CCCN1c1ccc(OCc2ccc(Cl)cc2Cl)cc1`, the “inhibition (INH)” value [31] is reported as “Active”, the Ki [1] is reported as 0.89 µM and the Emax at 18 h, 4.8 µM [12] is reported as 54%. For the same compound, the EC50 [2] was 0.34 µM, the EC50 [15] was 17 µM and the Intrinsic activity [8] was 54 to 66%. For the same compound, the EC50 [9] was 4.5 µM and the INH [32] was 4 µM.
